# Experimental data from different studies.
# Compare with care: the assays were run in different laboratories.
# Matrix: plasma
SMILES,test system,setting,endpoint,value
Cc1cc(S(=O)(=O)N[C@H]2CC[C@H](CN3CCN(c4cccc(NC5CCC(=O)NC5=O)c4)CC3)CC2)ccc1Nc1ncc(C(F)(F)F)c(N2CCC[C@](C)(O)C2)n1 (stereo partly shown),rat,"intravenous, 2 mg/kg",clearance,43 mL/min/kg
CC[C@H](C)[C@H](NC(=O)[C@@H]1CCCN1C(=O)CNC(=O)[C@H](Cc1ccccc1)NC(=O)[C@H](CC(N)=O)NC(=O)[C@H](CC(N)=O)NC(=O)[C@H](CO)NC(=O)[C@H](CO)NC(=O)[C@H](Cc1c[nH]cn1)NC(=O)[C@H](CCCNC(=N)N)NC(=O)[C@H](CC(C)C)NC(=O)[C@H](Cc1ccccc1)NC(=O)[C@H](CCC(=O)O)NC(=O)[C@H](C)NC(=O)[C@H](CC(C)C)NC(=O)[C@H](CCCNC(=N)N)NC(=O)[C@H](CCC(N)=O)NC(=O)[C@@H](NC(=O)[C@H](C)NC(=O)[C@@H]1CSSC[C@H](NC(=O)[C@H](CCCCN)NC(=O)CC[C@H](NC(=O)CCCCCCCCCCCCCCCCCCC(=O)O)C(=O)O)C(=O)N[C@@H](CC(N)=O)C(=O)N[C@@H]([C@@H](C)O)C(=O)N[C@@H](C)C(=O)N[C@@H]([C@@H](C)O)C(=O)N1)[C@@H](C)O)C(=O)N[C@@H](CC(C)C)C(=O)N1CCC[C@H]1C(=O)N1CCC[C@H]1C(=O)N[C@H](C(=O)N[C@@H](CC(N)=O)C(=O)N[C@H](C(=O)NCC(=O)N[C@@H](CO)C(=O)N[C@@H](CC(N)=O)C(=O)N[C@H](C(=O)N1CCC[C@H]1C(N)=O)[C@@H](C)O)C(C)C)[C@@H](C)O,male Sprague-Dawley rat,"subcutaneous, 30 nmol/kg, single dose",CL/F,0.112 mL/min/kg
CNS(=O)(=O)c1ccc(Nc2ncc(C(F)(F)F)c(N3CCC[C@](C)(O)C3)n2)c(C)c1,rat,"intravenous, 2 mg/kg",clearance,31 mL/min/kg
CCCc1nc2c(C)cc(-c3nc4ccccc4n3C)cc2n1Cc1ccc(-c2ccccc2C(=O)O)cc1,male Sprague-Dawley rat,"oral, 8 mg/kg, single dose",CL/F,78 mL/min/kg
Cc1cc(S(=O)(=O)NC2CC(N3CCN(CC4CCN(c5cccc6c5n(C)c(=O)n6C5CCC(=O)NC5=O)CC4)CC3)C2)ccc1Nc1ncc(C(F)(F)F)c(N2CCC[C@](C)(O)C2)n1 (stereo partly shown),rat,"intravenous, 2 mg/kg",clearance,37 mL/min/kg
C[C@H]1Oc2cc(cnc2N)-c2c(nn(C)c2C#N)CN(C)C(=O)c2ccc(F)cc21,male Sprague-Dawley rat,"oral, 10 mg/kg, single dose",CL/F,66.7 mL/min/kg
C1=C/COCc2cc(ccc2OCCN2CCCC2)Nc2nccc(n2)-c2cccc(c2)COC/1,rat,"oral, 36 mg/kg",CL/F,11700 mL/h
Cc1nc(Nc2ncc(C(=O)Nc3c(C)cccc3Cl)s2)cc(N2CC[C@@H](N)C2)n1,male Sprague-Dawley rat,"intravenous, 1 mg/kg",clearance,135 mL/min/kg
CCN(CC)Cc1ccc2cc(COC(=O)Nc3ccc(C(=O)NO)cc3)ccc2c1,male Sprague-Dawley rat,"oral, 10 mg/kg",CL/F,20.2 mL/min/kg
CC[C@@H]([C@H](C)O)n1ncn(-c2ccc(N3CCN(c4ccc(OC[C@@H]5CO[C@@](Cn6cncn6)(c6ccc(F)cc6F)C5)cc4)CC3)cc2)c1=O,Sprague-Dawley rat,"oral, 40 mg/kg",CL/F,79 mL/min/kg
